For two compounds, MIC, survival and Survival results are on record in ChEMBL document CHEMBL1128448, “Synthesis and antifungal activity of new azole derivatives containing an N-acylmorpholine ring” (1995).

For test [1], the system named is Aspergillus fumigatus. As to the kind of experiment: In vitro evaluation of minimum inhibitory concentration against Aspergillus fumigatus 33. The test is classed as functional. In a few lines:
(§1)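 Stocks are 800 μg/mL in 50% ethanol. Each plate gets 10 μL of inoculum at 10^5 cfu/mL. Incubation at 25 °C, 48 h for yeasts and 120 h for dermatophytes and molds. Organisms are ATCC strains or clinical isolates.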

In test [2] the test system is Aspergillus niger. As to the kind of experiment: In vitro evaluation of minimum inhibitory concentration against Aspergillus niger 18. The test is classed as functional. The conditions noted are these: Aspergillus niger; read-out: MIC. The procedure, abridged:
as §1

Test [3] relates to Candida albicans. Description: In vitro evaluation of minimum inhibitory concentration against Candida albicans 76. Type of test: functional. In a few lines: as §1
For test [4], the system named is Candida albicans. As to the kind of experiment: In vivo evaluation of minimum inhibitory concentration against Candida albicans 406. Type of test: functional. The procedure, abridged:
(§2)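 Broth macrodilution MIC following NCCLS M27-P, in RPMI-1640 buffered with 0.165 M MOPS. Fluconazole was dissolved in water and other drugs in DMSO. C. parapsilosis ATCC 22019 served as the reference strain in every run. MIC was the lowest concentration giving turbidity at or below the 80% inhibition standard.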

Test [5] relates to Candida albicans. Description: In vivo evaluation of minimum inhibitory concentration against Candida albicans 60. Type of test: functional. In a few lines: as §2
For test [6], the system named is Meyerozyma guilliermondii. As to the kind of experiment: In vitro evaluation of minimum inhibitory concentration against Candida guilliermondii 26. The test is classed as functional. The procedure, abridged:
as §1

The subject of test [7] is Pichia kudriavzevii. Description: In vitro evaluation of minimum inhibitory concentration against Candida krusei 70. Type of test: functional. The procedure, abridged: as §1
The subject of test [8] is Candida parapsilosis. As to the kind of experiment: In vitro evaluation of minimum inhibitory concentration against Candida parapsilosis 61. The test is classed as functional. The procedure, abridged:
as §1

Test [9] has as its system Candida tropicalis. As to the kind of experiment: In vitro evaluation of minimum inhibitory concentration against Candida tropicalis 2.11. The test is classed as functional. The note with it: Candida tropicalis; read-out: MIC. In a few lines: as §1
Test [10] deals with Kluyveromyces marxianus. Description: In vivo Evaluation of minimum inhibitory concentration against Candida pseudotropicalis 13. The test is classed as functional. In a few lines:
as §1

The subject of test [11] is Mus sp. As to the kind of experiment: In vivo evaluation of % survival rate after peroral administration on 3rd day at dose 1 mg/kg. Type of test: functional. The note with it: Mus sp., po.
The subject of test [12] is Mus sp. As to the kind of experiment: In vivo evaluation of % survival rate after peroral administration on 5th day at dose 1 mg/kg. Type of test: functional. The note with it: Mus sp., po.
In test [13] the test system is Mus sp. As to the kind of experiment: In vivo evaluation of % survival rate after peroral administration on 7th day at dose 1 mg/kg. The note with it: Mus sp., po. The test is classed as functional.
In test [14] the test system is Mus sp. As to the kind of experiment: In vivo evaluation of % survival rate after peroral administration on 9th day at dose 1 mg/kg. The test is classed as functional. The note with it: Mus sp., po.
Test [15] deals with Microsporum canis. Description: In vitro evaluation of minimum inhibitory concentration against Microsporum canis 47. The test is classed as functional. In a few lines:
as §1

Test [16] concerns Nannizzia gypsea. Description: In vitro evaluation of minimum inhibitory concentration against Microsporum gypseum 22. Type of test: functional. In a few lines:
as §1

Test [17] has as its system Nakaseomyces glabratus. As to the kind of experiment: In vitro evaluation of minimum inhibitory concentration against Torulopsis glabrata 78. Type of test: functional. The procedure, abridged: as §1
In test [18] the test system is Trichophyton benhamiae. As to the kind of experiment: In vitro evaluation of minimum inhibitory concentration against Trichophyton mentagrophytes 23. Type of test: functional, Arthroderma benhamiae. In a few lines: as §1
For test [19], the system named is Trichophyton rubrum. As to the kind of experiment: In vitro evaluation of minimum inhibitory concentration against Trichophyton rubrum 90. Type of test: functional. In a few lines:
as §1

For test [20], the system named is Rhodotorula mucilaginosa. As to the kind of experiment: In vitro evaluation of minimum inhibitory concentration against Rhodotorula rubra 16. Type of test: functional. The conditions noted are these: Rhodotorula mucilaginosa; read-out: MIC. The procedure, abridged:
as §1

Test [21] has as its system Aspergillus flavus. Description: In vitro evaluation of minimum inhibitory concentration against Aspergillus flavus 19. The note with it: Aspergillus flavus; read-out: MIC. The test is classed as functional. In a few lines: as §1
Test [22] relates to Mus sp. Description: In vivo evaluation of % survival rate after peroral administration on 3rd day at dose 2.5 mg/kg. The conditions noted are these: route oral, 2.5 mg/kg. The test is classed as functional.
For test [23], the system named is Mus sp. Description: In vivo evaluation of % survival rate after peroral administration on 5th day at dose 2.5 mg/kg. Type of test: functional. The conditions noted are these: route oral, 2.5 mg/kg.
For test [24], the system named is Mus sp. Description: In vivo evaluation of % survival rate after peroral administration on 7th day at dose 2.5 mg/kg. The test is classed as functional. The note with it: route oral, 2.5 mg/kg.
Test [25] deals with Mus sp. As to the kind of experiment: In vivo evaluation of % survival rate after peroral administration on 9th day at dose 2.5 mg/kg. Type of test: functional. The note with it: route oral, 2.5 mg/kg.
Where [26] appears, read: Candida albicans, read-out: MIC.

Values after ≈ are worked out from the molar mass of the structure shown.

Broadly, the MIC is the least concentration at which growth counts as inhibited. Consider `C[C@H]1N(C(=O)c2ccc(OCC(F)(F)C(F)F)cc2)C[C@H](O)O[C@@]1(Cn1cncn1)c1ccc(F)cc1F` (racemic), for which the MIC was above 80 µg/mL in test [1] (Aspergillus fumigatus, read-out: MIC); above 80 µg/mL in [2]; 80 µg/mL (≈ 147 µM) in [3] (setting [26]); 1.25 µg/mL (≈ 2.3 µM) in test [4] (setting [26]); 5 µg/mL (≈ 9.18 µM) in [5] (setting [26]); 80 µg/mL (≈ 147 µM) in [6] (Meyerozyma guilliermondii, read-out: MIC). The MIC was above 80 µg/mL in test [7] (Pichia kudriavzevii, read-out: MIC); 10 µg/mL (≈ 18.4 µM) in test [8] (Lodderomyces parapsilosis, read-out: MIC); 80 µg/mL (≈ 147 µM) in [9]; 0.63 µg/mL (≈ 1.16 µM) in test [10] (Kluyveromyces marxianus, in the assay text read “In vitro” for “In vivo”, read-out: MIC); above 80 µg/mL in [15] (Microsporum canis, read-out: MIC); above 80 µg/mL in test [16] (Nannizzia gypsea, read-out: MIC). In addition, the MIC in [17] (Nakaseomyces glabratus, read-out: MIC) was above 80 µg/mL; in test [18] (Trichophyton benhamiae, read-out: MIC), above 80 µg/mL; in [19] (Trichophyton rubrum, read-out: MIC) it was above 80 µg/mL; in [20], above 80 µg/mL; in [21] it was above 80 µg/mL. Further, the survival at 1 mg/kg in [11] stood at 80%; in test [12] it was 50%; in test [13], 0%; in test [14], 0%.
Regarding `C[C@H]1N(C(=O)c2ccc(C(F)(F)F)cc2)CCO[C@@]1(Cn1cncn1)c1ccc(F)cc1F` (stereo in doubt; (+)-41), the MIC in test [1], in test [3], in test [4], in test [5], in test [6] and in test [7] was above 80 µg/mL in each case. For the same compound, the MIC was above 80 µg/mL in test [8]; 10 µg/mL (≈ 21.4 µM) in test [10]; above 80 µg/mL in [15]; above 80 µg/mL in [16]; above 80 µg/mL in test [17]; above 80 µg/mL in test [18]. For the same compound, in [19], the MIC was 80 µg/mL (≈ 172 µM). The Survival is reported as 10% in test [22], 0% in test [23], 0% in test [24] and 0% in test [25].
